# Data: ChEMBL document CHEMBL3132745, “Synthesis and Antimicrobial Activities of His(2-aryl)-Arg and Trp-His(2-aryl) Classes of Dipeptidomimetics” (Medchemcomm, 2014)
# The source made the active and inactive calls. How the calls were made is not given here.
# Assays:
# BT-549 = assay: Cytotoxicity against human BT549 cells assessed as cell viability after 48 hrs by neutral red uptake assay; format: cell-based; settings: bt-549, 48 h
# Method in brief: (§1)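 Neutral red uptake assay on human cancer lines (SK-MEL, KB, BT-549, SK-OV-3) and noncancerous mammalian cells (VERO, LLC-PK1). Highest tested concentration was 10 µg/mL.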
# [1] = Selectivity index, ratio of cytotoxicity against human SK-MEL cells to IC50 for Cryptococcus neoformans ATCC 90113; format: toxicity, cell-based; settings: read-out: Selectivity Index
# Aspergillus fumigatus = assay: Antifungal activity against Aspergillus fumigatus assessed as growth inhibition; format: functional, organism-based
# SK-OV-3 = assay: Cytotoxicity against human SKOV3 cells assessed as cell viability after 48 hrs by neutral red uptake assay; format: cell-based; settings: sk-ov-3, 48 h; method in brief: as §1
# Candida albicans = assay: Antifungal activity against Candida albicans assessed as growth inhibition; format: functional, organism-based
# Pichia kudriavzevii = assay: Antifungal activity against Candida krusei assessed as growth inhibition; format: functional, organism-based
# [2] = Selectivity index, ratio of cytotoxicity against human KB cells to IC50 for Cryptococcus neoformans ATCC 90113; format: toxicity, cell-based; settings: read-out: Selectivity Index
# [3] = Selectivity index, ratio of cytotoxicity against pig LLC-PK1 cells to IC50 for Cryptococcus neoformans ATCC 90113; format: toxicity, cell-based; settings: read-out: Selectivity Index
# Vero = assay: Cytotoxicity against african green monkey Vero cells assessed as cell viability after 48 hrs by neutral red uptake assay; format: cell-based; settings: chlorocebus sabaeus; method in brief: as §1
# KB = assay: Cytotoxicity against human KB cells assessed as cell viability after 48 hrs by neutral red uptake assay; format: cell-based; method in brief: as §1
# Cryptococcus neoformans = assay: Antifungal activity against Cryptococcus neoformans ATCC 90113 assessed as growth inhibition after 70-74 hrs by CLSI method; format: functional, organism-based; settings: Cryptococcus neoformans, ATCC 90113; for IC50: read-out: IC50
# [4] = Selectivity index, ratio of cytotoxicity against african green monkey Vero cells to IC50 for Cryptococcus neoformans ATCC 90113; format: toxicity, cell-based; settings: read-out: Selectivity Index
# SK-MEL = assay: Cytotoxicity against human SK-MEL cells assessed as cell viability after 48 hrs by neutral red uptake assay; format: cell-based; method in brief: as §1
# Nakaseomyces glabratus = assay: Antifungal activity against Candida glabrata assessed as growth inhibition; format: functional, organism-based
# Escherichia coli = assay: Antibacterial activity against Escherichia coli ATCC 35218 assessed as growth inhibition after 16-20 hrs by CLSI method; format: functional, organism-based
# LLC-PK1 = assay: Cytotoxicity against pig LLC-PK1 cells assessed as cell viability after 48 hrs by neutral red uptake assay; format: cell-based, Sus scrofa; settings: llc-pk1, 48 h; method in brief: as §1
# [5] = Selectivity index, ratio of cytotoxicity against human SKOV3 cells to IC50 for Cryptococcus neoformans ATCC 90113; format: toxicity, cell-based, SK-OV-3; settings: read-out: Selectivity Index
# [6] = Selectivity index, ratio of cytotoxicity against human BT549 cells to IC50 for Cryptococcus neoformans ATCC 90113; format: toxicity, cell-based, BT-549; settings: read-out: Selectivity Index
MIC (Cryptococcus neoformans) [µg/mL],SMILES,Activity (BT-549) [µg/mL],selectivity ratio [1],growth inhibition (GI) (Aspergillus fumigatus),Activity (SK-OV-3) [µg/mL],growth inhibition (GI) (Candida albicans),growth inhibition (GI) (Pichia kudriavzevii),selectivity ratio [2],selectivity ratio [3],Activity (Vero) [µg/mL],Activity (KB) [µg/mL],MFC (Cryptococcus neoformans) [µg/mL],IC50 (Cryptococcus neoformans) [µg/mL],selectivity ratio [4],Activity (SK-MEL) [µg/mL],growth inhibition (GI) (Nakaseomyces glabratus),growth inhibition (GI) (Escherichia coli),Activity (LLC-PK1) [µg/mL],selectivity ratio [5],selectivity ratio [6]
5,CC(C)(C)OC(=O)N[C@@H](Cc1c[nH]c(-c2ccccc2)n1)C(=O)N[C@@H](CCCNC(=N)N)C(=O)NCc1ccccc1,> 10,> 3.9,inactive,> 10,inactive,inactive,> 3.9,> 3.9,> 10,> 10,5,2.56,> 3.9,> 10,inactive,inactive,> 10,> 3.9,> 3.9
5,N[C@@H](Cc1c[nH]c2ccccc12)C(=O)N[C@@H](Cc1c[nH]c(-c2ccccc2)n1)C(=O)NCc1ccccc1,> 10,> 4.9,inactive,> 10,inactive,inactive,> 4.9,> 4.9,> 10,> 10,5,2.04,> 4.9,> 10,inactive,inactive,> 10,> 4.9,> 4.9
20,Cc1ccc(-c2nc(C[C@H](NC(=O)[C@@H](N)Cc3c[nH]c4ccccc34)C(=O)NCc3ccccc3)c[nH]2)cc1,> 10,> 1.3,inactive,> 10,inactive,inactive,> 1.3,> 1.3,> 10,> 10,–,7.84,> 1.3,> 10,inactive,inactive,> 10,> 1.3,> 1.3

# The remaining lines, values behind:
SMILES,MIC (Cryptococcus neoformans) [µg/mL],Activity (BT-549) [µg/mL],selectivity ratio [1],growth inhibition (GI) (Aspergillus fumigatus),Activity (SK-OV-3) [µg/mL],growth inhibition (GI) (Candida albicans),growth inhibition (GI) (Pichia kudriavzevii),selectivity ratio [2],selectivity ratio [3],Activity (Vero) [µg/mL],Activity (KB) [µg/mL],MFC (Cryptococcus neoformans) [µg/mL],IC50 (Cryptococcus neoformans) [µg/mL],selectivity ratio [4],Activity (SK-MEL) [µg/mL],growth inhibition (GI) (Nakaseomyces glabratus),growth inhibition (GI) (Escherichia coli),Activity (LLC-PK1) [µg/mL],selectivity ratio [5],selectivity ratio [6]
N=C(N)NCCC[C@H](NC(=O)[C@@H](N)Cc1c[nH]c(-c2cccc3ccccc23)n1)C(=O)NCc1ccccc1,1.25,> 10,> 16.1,inactive,> 10,inactive,inactive,> 16.1,> 16.1,> 10,> 10,1.25,0.62,> 16.1,> 10,inactive,inactive,> 10,> 16.1,> 16.1
Cc1ccc(-c2nc(C[C@H](NC(=O)OC(C)(C)C)C(=O)N[C@@H](CCCNC(=N)N)C(=O)NCc3ccccc3)c[nH]2)cc1,10,> 10,> 1.7,inactive,> 10,inactive,inactive,> 1.7,> 1.7,> 10,> 10,10,6.04,> 1.7,> 10,inactive,inactive,> 10,> 1.7,> 1.7
COC(=O)[C@H](Cc1c[nH]c(-c2ccc(-c3ccccc3)cc2)n1)NC(=O)[C@@H](N)Cc1c[nH]c2ccccc12,10,> 10,> 2.6,inactive,> 10,inactive,inactive,> 2.6,> 2.6,> 10,> 10,20,3.82,> 2.6,> 10,inactive,inactive,> 10,> 2.6,> 2.6
